Each structure is given as a SMILES string. Where only a bound is given, the exact number is not on record here.

Usually IC50 stands for the concentration at which inhibition is half-maximal. The term Papp denotes the rate of passage across a membrane or cell layer, normalised by area and donor concentration.

The target of data set [1] is T1, Amine oxidase [flavin-containing] B (Homo sapiens, UniProt P27338).
T1 sequence (P27338 whole entry): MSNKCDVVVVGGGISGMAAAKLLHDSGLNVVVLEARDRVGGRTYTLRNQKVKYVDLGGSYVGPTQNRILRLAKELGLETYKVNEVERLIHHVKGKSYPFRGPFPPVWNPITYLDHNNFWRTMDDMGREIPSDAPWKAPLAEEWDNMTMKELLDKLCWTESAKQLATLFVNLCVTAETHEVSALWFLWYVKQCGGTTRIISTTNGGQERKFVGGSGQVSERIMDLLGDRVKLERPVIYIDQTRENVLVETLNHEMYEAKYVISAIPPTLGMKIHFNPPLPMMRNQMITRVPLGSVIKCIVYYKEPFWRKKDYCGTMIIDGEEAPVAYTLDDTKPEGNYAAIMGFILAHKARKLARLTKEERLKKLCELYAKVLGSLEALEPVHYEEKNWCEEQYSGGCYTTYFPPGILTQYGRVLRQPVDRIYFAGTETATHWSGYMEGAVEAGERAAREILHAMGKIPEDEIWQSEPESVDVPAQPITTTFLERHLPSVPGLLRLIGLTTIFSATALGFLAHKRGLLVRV
Briefly: Inhibition of human recombinant MAO-B preincubated for 30 mins followed by p-tyramine hydrochloride addition measured after 30 mins by Amplex red fluorescence based spectrophotometry.

Data set [2] concerns the target T2, Amine oxidase [flavin-containing] A (Homo sapiens, UniProt P21397).
T2 sequence (P21397 whole entry): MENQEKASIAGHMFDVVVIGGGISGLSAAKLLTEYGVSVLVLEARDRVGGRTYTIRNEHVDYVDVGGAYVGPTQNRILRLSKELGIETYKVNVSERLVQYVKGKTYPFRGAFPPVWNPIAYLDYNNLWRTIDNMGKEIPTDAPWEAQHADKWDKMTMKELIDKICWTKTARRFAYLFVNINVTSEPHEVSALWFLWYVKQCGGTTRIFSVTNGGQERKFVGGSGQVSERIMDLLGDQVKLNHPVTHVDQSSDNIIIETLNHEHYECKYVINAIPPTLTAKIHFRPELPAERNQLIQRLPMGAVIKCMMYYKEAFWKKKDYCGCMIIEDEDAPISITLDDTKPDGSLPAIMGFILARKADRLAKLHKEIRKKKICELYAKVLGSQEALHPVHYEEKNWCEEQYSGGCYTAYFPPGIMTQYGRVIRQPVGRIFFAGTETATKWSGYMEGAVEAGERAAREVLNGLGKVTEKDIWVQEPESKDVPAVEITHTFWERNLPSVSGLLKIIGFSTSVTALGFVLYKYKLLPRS
As to the kind of experiment: Inhibition of human recombinant MAO-A preincubated for 30 mins followed by p-tyramine hydrochloride addition measured after 30 mins by Amplex red fluorescence based spectrophotometry. In a few lines:
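hrMAO-A at 0.36 U/mL preincubated with serial inhibitor dilutions for 30 min at 37 °C. Reaction started by adding 1 mM tyramine, 0.04 U/mL HRP and Amplex UltraRed in 0.25 mM sodium phosphate pH 7.4 (final). Resorufin fluorescence read at 530/590 nm for at least 30 min. No-compound activity set as 100%. Interference checked without enzyme.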

The species named for the next data set is Homo sapiens. As to the kind of experiment: Selectivity index, ratio of IC50 for human recombinant MAO-A to IC50 for human recombinant MAO-B.
Data set [3] can be described thus: Permeability of the compound at pH 7.4 after 18 hrs by PAMPA-BBB assay. (The PAMPA barrier holds no transporters, so it reflects passive diffusion.)
Data set [4] concerns the target T1, Amine oxidase [flavin-containing] B. Briefly: Irreversible inhibition of human recombinant MAO-B at 50 uM preincubated for 1 h followed by 100 fold enzyme dilution and p-tyramine hydrochloride substrate addition measured after 40 mins by Amplex red fluorescence based spectrophotometry.
Data set [5] has the same target. Briefly: Time-dependent inhibition of human recombinant MAO-B at 10 uM preincubated with enzyme followed by p-tyramine hydrochloride substrate addition by Amplex red fluorescence based spectrophotometry. In a few lines:
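hrMAO-B was preincubated with inhibitor at 10 µM for 0–360 min. After each preincubation, activity was measured in the standard Amplex UltraRed/tyramine/HRP fluorometric assay at 530/590 nm. Results were expressed as % of control samples versus preincubation time.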

As to `C#CCN(C)CCc1cn(CC)nn1`, the IC50 in data set [1] was 374 µM; in data set [2], 554 µM. For the same compound, the Ratio IC50 in the data set filed under Homo sapiens stood at 1.5.

With `C#CCN(C)CCc1ccc(Cc2cn(C)nn2)cc1`, the IC50 in data set [1] was found to be 5.2 µM; in data set [2], 27.4 µM. This compound also gave an apparent permeability coefficient (Papp) at 18 h in data set [3] of 4.5 ×10⁻⁶ cm/s. Besides, the Ratio IC50 in the data set listed under Homo sapiens stood at 5.3.

Take `CC(=O)[C@H]1CC[C@H]2[C@@H]3CCC4=CC(=O)CC[C@]4(C)[C@H]3CC[C@]12C` [PROGESTERONE]: the Papp at 18 h in data set [3] is 9.3 to 16.8 ×10⁻⁶ cm/s.

`C#CCN(C)CCc1cn(Cc2ccccc2)nn1`: in data set [4], the “inhibition (INH)” value is “Active”. Further, the IC50 in data set [1] stood at 3.5 µM; in data set [2] it was 97.1 µM. For the same compound, the TDI result in data set [5] is “Active”. This compound had a Papp at 18 h in data set [3] of 15.6 ×10⁻⁶ cm/s. Besides, in the data set filed under Homo sapiens, the Ratio IC50 worked out at 27.7.

Consider `C#CCN(C)CCc1nnn(-c2ccccc2)c1CCC`, for which the IC50 is 157 µM in data set [1] and 26.1 µM in data set [2]. In data set [3], this compound displayed a Papp at 18 h of 17.2 ×10⁻⁶ cm/s. Besides, the Ratio IC50 in the data set filed under Homo sapiens was 0.2.

As for `CCn1cc(C(=O)O)c(=O)c2cc(F)c(N3CCNC(C)C3)c(F)c21` (stereo not given) [LOMEFLOXACIN], the Papp at 18 h in data set [3] was below 0.78 ×10⁻⁶ cm/s.

On to `CN/C(=N/CCSCc1nc[nH]c1C)NC#N` [CIMETIDINE], for which, in data set [3], the apparent permeability (Papp) at 18 h is below 0.7 ×10⁻⁶ cm/s.

Take `CN(C)CCCN1c2ccccc2Sc2ccccc21` [PROMAZINE]: the Papp at 18 h in data set [3] lay within 8.8 to 13.8 ×10⁻⁶ cm/s.

Consider `C#CCN(C)Cc1cn(CCc2ccccc2)nn1`, for which the IC50 was 11.2 µM in data set [1] and above 500 µM in data set [2]. For the same compound, the apparent permeability coefficient (Papp) at 18 h in data set [3] turned out to be 0.6 ×10⁻⁶ cm/s. The Ratio IC50 in the data set filed under Homo sapiens is above 44.6.

For `C#CCN(C)CCc1nnn(C(C)c2ccccc2)c1C` (stereo not given), the half-maximal inhibitory concentration (IC50) in data set [1] was 134 µM; in data set [2], 47 µM. In addition, in data set [3], the Papp at 18 h is 20 ×10⁻⁶ cm/s. For the same compound, the Ratio IC50 in the data set filed under Homo sapiens was determined as 0.4.

Turning to `C#CCN(C)CCc1nnn(-c2ccccc2)c1CCCC`, the IC50 in data set [1] amounted to 156 µM; in data set [2] it was 17.3 µM. The compound further came in with a Papp at 18 h in data set [3] of 21.4 ×10⁻⁶ cm/s. The Ratio IC50 in the data set filed under Homo sapiens stood at 0.1.

Compound `Clc1cccc(Cl)c1N=C1NCCN1` [CLONIDINE] had a Papp at 18 h in data set [3] of 5.3 to 6.5 ×10⁻⁶ cm/s.

As for `CNCCCN1c2ccccc2CCc2ccccc21` [DESIPRAMINE], the apparent permeability coefficient (Papp) at 18 h in data set [3] was in the range of 12 to 17.8 ×10⁻⁶ cm/s.

On to `C#CCN(C)CCc1nnn(CC)c1C`, for which the figures for the half-maximal inhibitory concentration (IC50) in data set [1] and in data set [2] were 238 µM and 91.2 µM, respectively. The Ratio IC50 in the data set listed under Homo sapiens is 0.4.

As for `CN1C(C(=O)Nc2ccccn2)=C(O)c2ccccc2S1(=O)=O` [PIROXICAM], the Papp at 18 h in data set [3] lay in the range of 1.93 to 2.5 ×10⁻⁶ cm/s.

As to `C#CCN(C)CCc1nnn(-c2ccccc2)c1CC`, the half-maximal inhibitory concentration (IC50) in data set [1] amounted to 213 µM; in data set [2] it was 7.5 µM. Further, the Papp at 18 h in data set [3] was 17 ×10⁻⁶ cm/s. Besides, the Ratio IC50 in the data set listed under Homo sapiens was 0.04.

On to `C#CCN(C)Cc1nnn(CC)c1C`, for which the concentration for half-maximal inhibition (IC50) in data set [1] is 105 µM; in data set [2], 267 µM. In the data set listed under Homo sapiens, the Ratio IC50 is 2.6.

With `CCn1cc(C(=O)O)c(=O)c2cc(F)c(N3CCNCC3)cc21` [NORFLOXACIN], the Papp at 18 h in data set [3] is 0.1 to 0.9 ×10⁻⁶ cm/s.

On to `C#CCN(C)Cc1nnn(C)c1CCCC`, for which the half-inhibitory concentration (IC50) in data set [1] was 94.7 µM; in data set [2] it was below 300 µM. In data set [3], this compound returned an apparent permeability coefficient (Papp) at 18 h of 29.9 ×10⁻⁶ cm/s. In addition, in the data set filed under Homo sapiens, the Ratio IC50 is below 3.2.

Consider `C#CCN(C)Cc1cn(Cc2ccccc2)nn1`, for which the 50% inhibitory concentration (IC50) is 129 µM in data set [1] and above 500 µM in data set [2]. The compound also returned a Papp at 18 h in data set [3] of 2.3 ×10⁻⁶ cm/s. In addition, the Ratio IC50 in the data set listed under Homo sapiens was above 3.9.

Turning to `C#CCN(C)CCc1cn(CCc2ccccc2)nn1`, the concentration for half-maximal inhibition (IC50) in data set [1] came out at 173 µM; in data set [2] it was 56.1 µM. Also, the Papp at 18 h in data set [3] was 14.8 ×10⁻⁶ cm/s. Besides, in the data set listed under Homo sapiens, the Ratio IC50 was determined as 0.3.

As to `C#CCN(C)Cc1ccc(Cc2cn(C)nn2)cc1`, the half-inhibitory concentration (IC50) in data set [1] was 0.6 µM; in data set [2], 0.5 µM. For the same compound, in data set [3], the Papp at 18 h was found to be 14.8 ×10⁻⁶ cm/s. In the data set listed under Homo sapiens, the Ratio IC50 came out at 0.9.

For `C#CCN(C)Cc1cccc(Cc2cn(C)nn2)c1`, the concentration for half-maximal inhibition (IC50) in data set [1] turned out to be 65 µM; in data set [2], 2.1 µM. In data set [3], this compound yielded a Papp at 18 h of 15.6 ×10⁻⁶ cm/s. For the same compound, the Ratio IC50 in the data set listed under Homo sapiens came to 0.03.

Turning to `C#CCN(C)Cc1cn(CC)nn1`, the half-inhibitory concentration (IC50) in data set [1] was 249 µM; in data set [2], 135 µM. Moreover, the Ratio IC50 in the data set filed under Homo sapiens worked out at 0.5.

The record behind these values is ChEMBL document CHEMBL4477223, “Design, synthesis and biological evaluation of N-methyl-N-[(1,2,3-triazol-4-yl)alkyl]propargylamines as novel monoamine oxidase B inhibitors” (Bioorg Med Chem, 2016).
